From ChEMBL document CHEMBL4715715, “Synthesis and biological evaluation of arylcinnamide linked combretastatin-A4 hybrids as tubulin polymerization inhibitors and apoptosis inducing agents” (Bioorg Med Chem Lett, 2016)

What was measured:
[1] = species: Sus scrofa; assay: Inhibition of porcine brain tubulin polymerization at 3 uM measured after 1 hr in presence of GTP by fluorescence assay relative to control; type: tissue-based
In short: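 Tubulin polymerization was followed by fluorescence (excitation 360 nm, emission 420 nm) for 1 h at 37 °C. Compounds were at 3 μM final, with and without compound. Values are mean ± SD of two experiments done in triplicate.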

[2] = test system: DU-145; assay: Antiproliferative activity against human DU-145 cells assessed as cell growth inhibition measured after 48 hrs by SRB assay; type: functional
In short: (§1)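 Sulforhodamine B (SRB) cell-staining assay across a panel of human cancer lines. Growth inhibition is reported as GI50.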

[3] = test system: MCF7; assay: Cell cycle arrest in human MCF7 cells assessed as accumulation at G2/M phase at 100 nM measured after 48 hrs by propidium iodide staining based flow cytometry (reference value: 8.44 %); type: functional
[4] = test system: K562; assay: Antiproliferative activity against human K562 cells assessed as cell growth inhibition measured after 48 hrs by SRB assay; type: functional; in short: as §1
[5] = test system: SK-OV-3; assay: Antiproliferative activity against human SK-OV-3 cells assessed as cell growth inhibition measured after 48 hrs by SRB assay; type: functional; in short: as §1
[6] = test system: HOP-62; assay: Antiproliferative activity against human HOP-62 cells assessed as cell growth inhibition measured after 48 hrs by SRB assay; type: functional; in short: as §1
[7] = test system: MCF7; assay: Induction of apoptosis in human MCF7 cells assessed as necrotic cells at 100 nM measured after 48 hrs by annexinV-FITC/propidium iodide staining based flow cytometry (reference value: 0.1 %); type: functional
[8] = test system: MCF7; assay: Cell cycle arrest in human MCF7 cells assessed as accumulation at sub-G1 phase at 50 nM measured after 48 hrs by propidium iodide staining based flow cytometry (reference value: 2.4 %); type: functional
In short: (§2)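 MCF-7 cells were treated at 50 and 100 nM for 48 h. Cell-cycle phase distribution (sub-G1, G0/G1, S, G2/M %) was read by flow cytometry against untreated control.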

[9] = test system: MCF7; assay: Cell cycle arrest in human MCF7 cells assessed as accumulation at G2/M phase at 50 nM measured after 48 hrs by propidium iodide staining based flow cytometry (reference value: 8.44 %); type: functional; in short: as §2
[10] = test system: MCF7; assay: Induction of apoptosis in human MCF7 cells assessed as early apoptotic cells at 50 nM measured after 48 hrs by annexinV-FITC/propidium iodide staining based flow cytometry (reference value: 4.4 %); type: functional
In short: (§3)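 MCF-7 cells were treated at 50 and 100 nM for 48 h. Annexin V-FITC/PI dual staining was read by flow cytometry. Cells were quadrant-gated as UL, UR, LL and LR, with untreated control alongside.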

[11] = test system: MCF7; assay: Induction of apoptosis in human MCF7 cells assessed as activation of caspase 9 at 100 nM measured after 48 hrs by fluorescence assay relative to control; type: functional
In short: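 MCF-7 breast cancer cells treated at 100 nM for 48 h. Caspase-9 activity compared with untreated control. Mean ± SD of two experiments each run in triplicate.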

[12] = test system: MCF7; assay: Induction of apoptosis in human MCF7 cells assessed as late apoptotic cell population at 100 nM measured after 48 hrs by Annexin V-FITC/PI staining based flow cytometry (reference value: 1 %)
[13] = test system: MCF7; assay: Induction of apoptosis in human MCF7 cells assessed as late apoptotic cell population at 50 nM measured after 48 hrs by Annexin V-FITC/PI staining based flow cytometry (reference value: 1 %)
[14] = test system: MCF7; assay: Induction of apoptosis in human MCF7 cells assessed as early apoptotic cell population at 100 nM measured after 48 hrs by Annexin V-FITC/PI staining based flow cytometry (reference value: 0.7 %)
[15] = test system: MCF7; assay: Cell cycle arrest in human MCF7 cells assessed as accumulation at S phase at 100 nM measured after 48 hrs by propidium iodide staining based flow cytometry (reference value: 3.1 %); type: functional
[16] = test system: MCF7; assay: Induction of apoptosis in human MCF7 cells assessed as live cells at 50 nM measured after 48 hrs by annexinV-FITC/propidium iodide staining based flow cytometry (reference value: 95 %)
[17] = test system: MCF7; assay: Cell cycle arrest in human MCF7 cells assessed as accumulation at sub-G1 phase at 100 nM measured after 48 hrs by propidium iodide staining based flow cytometry (reference value: 2.4 %); type: functional
[18] = Inhibition of porcine brain tubulin polymerization measured after 1 hr in presence of GTP by fluorescence assay; type: tissue-based, Sus scrofa
In short: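 Tubulin assembly followed by the rise in fluorescence (ex 360 nm, em 420 nm) over 1 h at 37 °C. Compounds tested at a final 3 μM with a reference control. IC50 defined as the concentration inhibiting 50% of tubulin assembly. Mean ± SD of two experiments in triplicate.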

[19] = test system: MCF7; assay: Induction of apoptosis in human MCF7 cells assessed as live cells at 100 nM measured after 48 hrs by annexinV-FITC/propidium iodide staining based flow cytometry (reference value: 95 %)
[20] = test system: MCF7; assay: Induction of apoptosis in human MCF7 cells assessed as early apoptotic cell population at 50 nM measured after 48 hrs by Annexin V-FITC/PI staining based flow cytometry (reference value: 0.7 %)
[21] = test system: MCF7; assay: Induction of apoptosis in human MCF7 cells assessed as necrotic cells at 50 nM measured after 48 hrs by annexinV-FITC/propidium iodide staining based flow cytometry (reference value: 0.1 %); type: functional; in short: as §3
[22] = test system: MCF7; assay: Antiproliferative activity against human MCF7 cells assessed as cell growth inhibition measured after 48 hrs by SRB assay; type: functional; in short: as §1
[23] = test system: MCF7; assay: Cell cycle arrest in human MCF7 cells assessed as accumulation at S phase at 50 nM measured after 48 hrs by propidium iodide staining based flow cytometry (reference value: 3.1 %); type: functional; in short: as §2
[24] = test system: MIA PaCa-2; assay: Antiproliferative activity against human MIA Paca-2 cells assessed as cell growth inhibition measured after 48 hrs by SRB assay; type: functional; in short: as §1
[25] = test system: MCF7; assay: Cell cycle arrest in human MCF7 cells assessed as accumulation at G0/G1 phase at 100 nM measured after 48 hrs by propidium iodide staining based flow cytometry (reference value: 85.3 %); type: functional
[26] = test system: MCF7; assay: Cell cycle arrest in human MCF7 cells assessed as accumulation at G0/G1 phase at 50 nM measured after 48 hrs by propidium iodide staining based flow cytometry (reference value: 85.3 %); type: functional; in short: as §2
[27] = test system: MCF7; assay: Induction of apoptosis in human MCF7 cells assessed as late apoptotic cells at 100 nM measured after 48 hrs by annexinV-FITC/propidium iodide staining based flow cytometry (reference value: 0.6 %)
[28] = test system: HeLa; assay: Antiproliferative activity against human HeLa cells assessed as cell growth inhibition measured after 48 hrs by SRB assay; type: functional; in short: as §1
[29] = test system: MCF7; assay: Induction of apoptosis in human MCF7 cells assessed as early apoptotic cells at 100 nM measured after 48 hrs by annexinV-FITC/propidium iodide staining based flow cytometry (reference value: 4.4 %); type: functional
[30] = test system: MCF7; assay: Induction of apoptosis in human MCF7 cells assessed as late apoptotic cells at 50 nM measured after 48 hrs by annexinV-FITC/propidium iodide staining based flow cytometry (reference value: 0.6 %)
[31] = test system: COLO 205; assay: Antiproliferative activity against human COLO 205 cells assessed as cell growth inhibition measured after 48 hrs by SRB assay; type: functional; in short: as §1

| Structure (SMILES) | inhibition [1] [%] | GI50 [2] [µM] | Activity [3] [%] | GI50 [4] [µM] | GI50 [5] [µM] | GI50 [6] [µM] | Activity [7] [%] | Activity [8] [%] | Activity [9] [%] | Activity [10] [%] | fold change (FC) [11] | Activity [12] [%] | Activity [13] [%] | Activity [14] [%] | Activity [15] [%] | live cells [16] [%] | Activity [17] [%] | IC50 [18] [µM] | live cells [19] [%] | Activity [20] [%] | other results |
| --- | --- | --- | --- | --- | --- | --- | --- | --- | --- | --- | --- | --- | --- | --- | --- | --- | --- | --- | --- | --- | --- |
| COc1ccc(/C=C\c2cc(OC)c(OC)c(OC)c2)c(NC(=O)/C=C/c2ccc(F)c(F)c2)c1O | 73.7 | 0.045 | 66.13 | 0.099 | 29.8 | 43.6 | 0.7 | 2.99 | 23.58 | 10.5 | 2 | 26 | 22.8 | 6.2 | 0.52 | 86.4 | 3.07 | 1.05 | 63.1 | 6.5 | Activity [21]: 1.1%; GI50 [22]: 0.031 µM; Activity [23]: 1.46%; GI50 [24]: 74 µM; Activity [25]: 27.47%; Activity [26]: 70.02%; late apoptotic cells [27]: 4.7%; GI50 [28]: 29.2 µM; Activity [29]: 31.4%; late apoptotic cells [30]: 2%; GI50 [31]: 74.9 µM |
| COc1ccc(/C=C/C(=O)Nc2c(/C=C\c3cc(OC)c(OC)c(OC)c3)ccc(OC)c2O)cc1OC | 69.2 | 0.06 | 64.29 | 0.094 | 0.099 | 0.09 | 0.7 | 2.56 | 15.25 | 8.4 | 2 | 22.5 | 12 | 7.2 | 0.35 | 89 | 3.65 | 1.97 | 82.2 | 0.8 | Activity [21]: 0.9%; GI50 [22]: 0.056 µM; Activity [23]: 2.86%; GI50 [24]: 29.9 µM; Activity [25]: 28.16%; Activity [26]: 78.55%; late apoptotic cells [27]: 2.3%; GI50 [28]: 7.5 µM; Activity [29]: 14.8%; late apoptotic cells [30]: 1.8%; GI50 [31]: 0.099 µM |
